The array DNA melting data of Ke et al. (doi:10.1101/2024.01.08.574731)

Columns and labels:
[1] = folding enthalpy; higher = less favourable; fluorescence melt of hairpins on a sequencing array, two-state fit; conditions: sodium 0.088 M
Method in brief: (§1)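 Melting temperature and folding enthalpy were derived from bootstrapped two-state fits. The fitted temperatures were raised by 9.35 °C to agree with UV melts, and four replicates were combined by inverse variance. The underlying data were Cy3 fluorescence images of library hairpins, with annealed Cy3 and quencher oligos, on a sequenced MiSeq flow cell in 50 mM Na-HEPES pH 8.0, 25 mM NaCl, taken in 2.5 °C steps up to 60 °C, normalised to pre-quench Cy3 and to control constructs.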

[2] = melting temperature; fluorescence melt of hairpins on a sequencing array, two-state fit, raised by 9.35 °C to match UV melts; conditions: sodium 0.088 M
Method in brief: as §1

| Sequence | folding enthalpy [1] [kcal/mol] | Tm [2] [°C] |
| --- | --- | --- |
| GCGTTGCGAAAGCATTGC ((..(((....)))..)) | -17.7 | 43.5 |
| TCTGTGAAAACAGA (((((....))))) | -17.6 | 42.4 |
| GAGACACGAAAGTGCCTC (((.(((....))).))) | -33.4 | 51.3 |
| GGTTGACGAAAGTCACC (((.(((....)))))) | -19.8 | 53.5 |
| GACTGAGGAAACTTGGTC (((..((....))..))) | -15.7 | 32.7 |
| GCCGTGCGAAAGCACTGC ((.((((....)))).)) | -14.4 | 61.8 |
| GTTATCCGAAAGGAGAAC (((.(((....))).))) | -37.4 | 51.1 |
| GGGGCGCCGAAAGGCCCC (((..(((....)))))) | -15 | 66.1 |
| GCTTAGTCGAAAGACAGC (((..(((....)))))) | -17.2 | 40.3 |
| GATCCCGATGGGATC ((((((...)))))) | -36.5 | 61.3 |
| GTCCAGCGAAAGCTAGAC (((.(((....))).))) | -22.1 | 46.4 |
| GATAAACGAAAGTTATC (((.(((....)))))) | -15.1 | 33.9 |
| GATCGGAATTCCGATC ((((((....)))))) | -51 | 56.6 |
| GATCGTCCCCACGATC ((((((....)))))) | -41.8 | 53.9 |
| GCGAAGCGAAAGCCACGC (((..((....))..))) | -8.54 | 42.5 |
| GGCATTCCGAAAGGAGCC (((..(((....)))))) | -23.4 | 43.1 |
| GCTTAGCGAAAGCTGTGC ((..(((....)))..)) | -16.4 | 39.7 |
| CGTGACGGAAACGTACG (((.(((....)))))) | -25.3 | 42.5 |
| GATCTGGGGGCAGATC ((((((....)))))) | -41 | 51 |
| GCGTGTGGAAACATGCGC (((..((....))..))) | -35.2 | 60.9 |
| GTCGCTGGAAACAACGAC ((((.((....)).)))) | -38.5 | 47.1 |
| GATCAGGCCCCTGATC ((((((....)))))) | -46.1 | 53.1 |
| GCGGTACGAAAGTACGC (((.(((....)))))) | -26.4 | 60.7 |

| Sequence | folding enthalpy [1] [kcal/mol] | Tm [2] [°C] |
| --- | --- | --- |
| GATCATCACATGATC ((((((...)))))) | -36.7 | 49.1 |
| GATCGTAATCACGATC ((((((....)))))) | -45.7 | 53.2 |
| GCTCTGCGAAAGCATTGC ((..(((....)))..)) | -14.2 | 40.5 |
| GTCTTCGAAAGAAATGAC ((((((....)))..))) | -9.91 | 25.1 |
| GGTCAGTCGAAAGACACC (((..(((....)))))) | -13.3 | 32.9 |
| GATCGTACTGACGATC ((((((....)))))) | -36.2 | 55.2 |
| GATCAACTCCTTGATC ((((((....)))))) | -36.6 | 44.2 |
| GCAGGGCGAAAGCGTTGC (((..((....))..))) | -19.1 | 54.1 |
| GTGAGGCGAAAGCCCCAC (((.(((....))).))) | -22.8 | 53.8 |
| GTTTCAGGAAACTAAAAC ((((.((....)).)))) | -8.21 | 29.2 |
| GCACACGGAAACGTGCAC (..((((....))))..) | -9.99 | 33.2 |
| GTTGATCGAAAGATGAAC (((.(((....))).))) | -24.1 | 37.1 |
| GTGGATGGAAACGTTCAC (((.(.(....).).))) | -16.7 | 32.4 |
| GATATTCCGAAAGGAATC (((..(((....)))))) | -11.4 | 32.7 |
| GTTCATGGAAACGTGAAC (((((.(....).))))) | -40.6 | 46.4 |
| GATCTCTATGGAGATC ((((((....)))))) | -42.8 | 54.9 |
| GTTTAAGGAAACTTAGAC ((.((((....)))).)) | -14.3 | 32.6 |
| GTCGGTCGAAAGACTGAC (((.(((....))).))) | -38.1 | 61.2 |
| GTGTTTCGAAAGAACAC (((.(((....)))))) | -32.3 | 46.9 |
| GCATGCGAAAGCATATGC ((((((....)))..))) | -20.1 | 50.1 |
| GATTGCGAAAGCAAAATC ((((((....)))..))) | -13.1 | 35.3 |
| GTGGACGAAAGTCTCCAC ((((((....)))..))) | -17.2 | 38.8 |
| CGACATCGGAAACGATCG (((..(((....)))))) | -12.7 | 34 |

| Sequence | folding enthalpy [1] [kcal/mol] | Tm [2] [°C] |
| --- | --- | --- |
| GCGGTGCGAAAGCAGAGC ((..(((....)))..)) | -33 | 63.5 |
| GTTTTCGAAAGAAAAAAC ((((((....)))..))) | -11.1 | 29.8 |
| GGGTGTGGAAACATGCCC (((..((....))..))) | -28.4 | 47.7 |
| GCATAGCGAAAGCGAAGC ((.(.((....)).).)) | -22.6 | 58.1 |
| GATCATTAACATGATC ((((((....)))))) | -28.6 | 44.7 |
| GGACATCGAAAGATTTCC (((.(((....))).))) | -32 | 39.6 |
| GTGACCCGAAAGGGCAC (((.(((....)))))) | -22.9 | 62.4 |
| GCGTACGAAAGTATTCGC ((((((....)))..))) | -25.5 | 40.7 |
| GATCTATCAATAGATC ((((((....)))))) | -33.6 | 42.8 |
| GATCTAACCGTAGATC ((((((....)))))) | -25.1 | 38 |
| GGGGGGGGAAACCCTCCC (((.(((....))).))) | -31.3 | 59.4 |
| AGAATCAGAAATGGTTCT ((((.((....)).)))) | -26.5 | 30.6 |
| GGCCTGGGAAACCGGGCC ((((.((....)).)))) | -30.6 | 66.3 |
| GCGAGGCGAAAGCCAAGC ((..(((....)))..)) | -20.5 | 69.2 |
| GCTACGGGAAACTGTAGC (((((.(....).))))) | -48.3 | 52.1 |
| GCATTGAAAAATGC (((((....))))) | -31.2 | 49.2 |
| GCAGGGCGAAAGCCTGGC ((..(((....)))..)) | -20.2 | 59.8 |
| GGCTTCGAAAGAATTGCC ((((((....)))..))) | -23.3 | 35.4 |
| GAGGGGGGAAACCCTCTC (((.(((....))).))) | -27.6 | 53.7 |
| GGCAAACGAAAGTTCGCC (((.(((....))).))) | -47.9 | 53.3 |
| GATCGGATTTCCGATC ((((((....)))))) | -36.5 | 57.5 |
| GCCGTCGCGAAAGCGGGC (((..(((....)))))) | -17.9 | 54.5 |
| GCTGCGCGAAAGCGACGC ((..(((....)))..)) | -19.4 | 56 |

| Sequence | folding enthalpy [1] [kcal/mol] | Tm [2] [°C] |
| --- | --- | --- |
| GATCATGGAAACATGGTC ((.((((....)))).)) | -25.8 | 46.6 |
| TTTGTGAAAACAAA (((((....))))) | -12.6 | 35.6 |
| GGATGCCGAAAGGCTCC (((.(((....)))))) | -17.8 | 55 |
| GCGAAGCGAAAGCTCTGC ((..(((....)))..)) | -7.9 | 39.7 |
| GCGACGCCTCGC ((((....)))) | -16.9 | 50.1 |
| TGAACGAAAGTTCA (((((....))))) | -20.6 | 53.3 |
| GCGAACGAAAGTTCCGC ((((((....))).))) | -29.9 | 54 |
| GCCATTCGAAAGAAAGGC (((.(((....))).))) | -37 | 49.3 |
| CGTAGTCGGAAACGAACG (((..(((....)))))) | -4.62 | 21.6 |
| GATCAGCTCACTGATC ((((((....)))))) | -31.9 | 52.2 |
| GACAAGGGAAACCTTGTC (((((((....))))))) | -40.4 | 59.4 |
| GGGATGACGAAAGTCCCC (((..(((....)))))) | -18.4 | 42.9 |
| GGTGTGGCGAAAGCCACC (((..(((....)))))) | -7.44 | 49 |
| GCCGCGTCGAAAGACGGC (((..(((....)))))) | -9.58 | 56.9 |
| GGGATAGGAAACTATCTC (.(((((....))))).) | -25.3 | 39.8 |
| GATCTAGGGTAGATC ((((((...)))))) | -22.7 | 36.7 |
| GTTAGGGGAAACTCTAAC (((((.(....).))))) | -29.2 | 38.3 |
| GTATGTCCGAAAGGATAC (((..(((....)))))) | -16.3 | 26.8 |
| GATCAAGTATTGATC ((((((...)))))) | -43.4 | 51.8 |
| GCTAGCGAAAGCTCTAGC ((((((....)))..))) | -15.3 | 38.5 |
| GGCCGGCGAAAGCCAGCC (((.(((....))).))) | -22.4 | 68.1 |
| GATCAGCAGTCTGATC ((((((....)))))) | -34.4 | 48.8 |
| GTTCCGGGAAACCGAAAC (((.(((....))).))) | -25 | 38.5 |
